Reference: ChEMBL document CHEMBL1154929, “Novel tetrahydrochinoline derived CETP inhibitors” (Bioorg Med Chem Lett, 2010)

Columns and labels:
[1] = molecular target: T1, Cholesteryl ester transfer protein (Homo sapiens, UniProt P11597); test: Inhibition of CETP assessed as cholesterol ester transfer after 4 hrs by microemulsion based fluorescence assay
T1 sequence (P11597 whole entry): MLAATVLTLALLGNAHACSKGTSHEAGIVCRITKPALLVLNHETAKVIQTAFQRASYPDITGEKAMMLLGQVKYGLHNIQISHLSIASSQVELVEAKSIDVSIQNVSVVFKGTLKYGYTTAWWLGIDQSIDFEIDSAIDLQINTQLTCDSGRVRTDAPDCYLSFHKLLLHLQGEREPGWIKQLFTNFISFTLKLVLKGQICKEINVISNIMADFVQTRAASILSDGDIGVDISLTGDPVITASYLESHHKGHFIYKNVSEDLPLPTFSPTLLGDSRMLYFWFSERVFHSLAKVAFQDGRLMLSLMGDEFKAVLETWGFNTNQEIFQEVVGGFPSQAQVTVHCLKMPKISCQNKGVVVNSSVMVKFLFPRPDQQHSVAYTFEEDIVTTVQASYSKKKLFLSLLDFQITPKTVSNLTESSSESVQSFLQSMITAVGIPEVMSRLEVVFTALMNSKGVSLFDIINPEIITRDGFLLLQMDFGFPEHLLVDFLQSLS
Method in brief: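 CETP-containing sample (1–3 µg CETP enriched from human plasma) incubated at 37 °C for 4 h with compound in DMSO and a liposome emulsion (1 vol donor, 1 vol buffer, 2 vol acceptor). Liposomes were made by dioxane injection into 50 mM Tris/HCl pH 7.3, 150 mM NaCl, 2 mM EDTA, then sonicated. Read-out was the fluorescence increase versus a DMSO control.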

[2] = molecular target: T1, Cholesteryl ester transfer protein; test: Inhibition of human plasma CETP assessed as [3H]cholesterol ester transfer after 18 hrs by scintillation proximity assay; format: cell-free
Method in brief: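 Scintillation proximity assay. HDL-³H-cholesteryl ester (~50,000 cpm) and biotin-LDL were incubated at 37 °C for 18 h with CETP (1 mg/ml stock) in […]/0.15 M NaCl/0.1% BSA/0.05% NaN₃ pH 7.4. Compound was dissolved in 10% DMSO/1% BSA. Streptavidin SPA beads were added with 1 h shaking, then scintillation counting. Buffer-only and CETP incubations served as controls.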

[3] = molecular target: T1, Cholesteryl ester transfer protein; test: Inhibition of human plasma CETP assessed as cholesterol ester transfer after 24 hrs by fluorescence assay; format: cell-free
Method in brief: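 Donor liposomes (12% v/v) and compound in DMSO (2% v/v) added to human plasma (86% v/v) and incubated at 37 °C for 24 h. Transfer was taken as the fluorescence change at 510/520 nm, compared with a DMSO control.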

[4] = Half life in mouse plasma; format: ADME, organism-based
[5] = Half life in rat plasma; format: ADME, organism-based
[6] = Half life in dog plasma; format: ADME, organism-based, Canis lupus familiaris
[7] = Oral bioavailability in rat; format: ADME, organism-based; details: in vivo
[8] = Oral bioavailability in dog; format: ADME, organism-based, Canis lupus familiaris; details: in vivo

Row | IC50 [1] [nM] | SMILES | other results
1 | 80 | CC(C)c1nc2c(c(C3CCCCC3)c1[C@@H](O)c1ccc(C(F)(F)F)cc1)[C@@H](O)CC(C)(C)C2 (relative stereo) | 
2 | 100 | O[C@@H](c1ccc(C(F)(F)F)cc1)c1c(C2CCCC2)nc2c(c1C1CCCCC1)[C@@H](O)CC1(CCC1)C2 | 
3 | 2000 | CCC(C)c1c(C(=O)c2ccc(C(F)(F)F)cc2)c(C2CCCC2)nc2c1[C@@H](O)CC(C)(C)C2 (stereo not given in full) | 
4 | 4500 | CCc1c(C(=O)c2ccc(C(F)(F)F)cc2)c(C2CCCC2)nc2c1[C@@H](O)CC(C)(C)C2 | 
5 | 90 | CC1(C)Cc2nc(C3CCCC3)c(C(=O)c3ccc(C(F)(F)F)cc3)c(C3CCCC3)c2[C@@H](O)C1 | 
6 | 500 | CC1(C)Cc2nc(C3CCCC3)c(C(=O)c3ccc(C(F)(F)F)cc3)c(C3CCN(C(=O)OCc4ccccc4)CC3)c2[C@@H](O)C1 | 
7 | 4000 | CC1(C)Cc2nc(C3CCCC3)c(C(=O)c3ccc(C(F)(F)F)cc3)c(N3CCCC3)c2[C@@H](O)C1 | 
8 | 22 | O[C@H]1CC2(CCC2)Cc2nc(C3CCCC3)c([C@@H](F)c3ccc(C(F)(F)F)cc3)c(C3CCCCC3)c21 | IC50 [2]: 62 nM; IC50 [3]: 60 nM
9 | 15000 | CC1(C)Cc2nc(C3CCCC3)c(C(=O)c3ccc(C(F)(F)F)cc3)c(CCl)c2[C@@H](O)C1 | 
10 | 70 | CC(C)c1nc2c(c(C3CCCCC3)c1[C@@H](O)c1ccc(C(F)(F)F)cc1)[C@@H](O)CC1(CCC1)C2 | 
11 | 30 | CC(C)c1nc2c(c(C3CCCCC3)c1[C@@H](F)c1ccc(C(F)(F)F)cc1)[C@@H](O)CC(C)(C)C2 | IC50 [2]: 23 nM; IC50 [3]: 75 nM
12 | 100 | CC1(C)Cc2nc(C3CCCC3)c([C@@H](O)c3ccc(C(F)(F)F)cc3)c(C3CCCCC3)c2[C@@H](O)C1 (relative stereo) | 
13 | 60 | CC1(C)Cc2nc(C3CCCC3)c(C(=O)c3ccc(C(F)(F)F)cc3)c(C3CCCCC3)c2[C@@H](O)C1 | 
14 | > 20000 | CC1(C)Cc2nc(C3CCCC3)c(C(=O)c3ccc(C(F)(F)F)cc3)c(C3CCNCC3)c2[C@@H](O)C1 | 
15 | 24 | CC(C)c1nc2c(c(-c3ccc(F)cc3)c1[C@@H](F)c1ccc(C(F)(F)F)cc1)[C@@H](O)CC1(CCC1)C2 | 
16 | 600 | CC(C)c1c(C(=O)c2ccc(C(F)(F)F)cc2)c(C2CCCC2)nc2c1[C@@H](O)CC(C)(C)C2 | 
17 | 70 | O=C(c1ccc(C(F)(F)F)cc1)c1c(C2CCCC2)nc2c(c1C1CCCC1)[C@@H](O)CC1(CCC1)C2 | 
18 | 33 | CC(C)c1nc2c(c(C3CCCCC3)c1C(=O)c1ccc(C(F)(F)F)cc1)[C@@H](O)CC1(CCC1)C2 | 
19 | 17 | CC(C)c1nc2c(c(C3CCCCC3)c1[C@@H](F)c1ccc(C(F)(F)F)cc1)[C@@H](O)CC1(CCC1)C2 | IC50 [2]: 33 nM; IC50 [3]: 70 nM
20 | 15000 | CC1(C)Cc2nc(C3CCCC3)c(C(=O)c3ccc(C(F)(F)F)cc3)c(CN3CCCCC3)c2[C@@H](O)C1 | 
21 | 2000 | CCCCCc1c(C(=O)c2ccc(C(F)(F)F)cc2)c(C2CCCC2)nc2c1[C@@H](O)CC(C)(C)C2 | 
22 | 3000 | CC1(C)Cc2nc(C3CCCC3)c(C(=O)c3ccc(C(F)(F)F)cc3)c(CC(F)(F)F)c2[C@@H](O)C1 | 
23 | 3000 | CC1(C)Cc2nc(C3CCCC3)c(C(=O)c3ccc(C(F)(F)F)cc3)c(C3CC3)c2[C@@H](O)C1 | 
24 | 39 | CC1(C)Cc2nc(C3CCCC3)c(Cc3ccc(C(F)(F)F)cc3)c(C3CCCCC3)c2[C@@H](O)C1 | IC50 [3]: 300 nM
25 | 31 | CC1(C)Cc2nc(C3CCCC3)c([C@@H](F)c3ccc(C(F)(F)F)cc3)c(-c3ccc(F)cc3)c2[C@@H](O)C1 | 
26 | > 20000 | CCOC(=O)c1c(C(=O)c2ccc(C(F)(F)F)cc2)c(C2CCCC2)nc2c1[C@@H](O)CC(C)(C)C2 | 
27 | 55 | O=C(c1ccc(C(F)(F)F)cc1)c1c(C2CCCC2)nc2c(c1C1CCCCC1)[C@@H](O)CC1(CCC1)C2 | 
28 | 70 | CC(C)c1nc2c(c(C3CCCCC3)c1C(=O)c1ccc(C(F)(F)F)cc1)[C@@H](O)CC(C)(C)C2 | 
29 | 600 | CCCc1c(C(=O)c2ccc(C(F)(F)F)cc2)c(C2CCCC2)nc2c1[C@@H](O)CC1(CCC1)C2 | 
30 | 300 | CC(C)c1c(C(=O)c2ccc(C(F)(F)F)cc2)c(C2CCCC2)nc2c1[C@@H](O)CC1(CCC1)C2 | 

Row | SMILES | IC50 [1] [nM] | other results
31 | CC1(C)Cc2nc(C3CCCC3)c([C@@H](F)c3ccc(C(F)(F)F)cc3)c(C3CCCCC3)c2[C@@H](O)C1 | 25 | IC50 [2]: 7 nM; IC50 [3]: 50 nM; half-life [4]: 5 h; half-life [5]: 7.2 h; half-life [6]: 8.6 h; bioavailability [7]: 44%; bioavailability [8]: 74%
